A selection: hits, their analogues and other compounds. The true share with any hit is near 4.2%.
TAAR1 ag: human TAAR1 agonism. Q96RJ0. actives 0.99% (n = 360,000). AID 624467. activation, % at 3 µM. CHO RD-HGA16 TAAR1, Fluo-8 calcium fluorescence; vehicle wells 0%, saturating PEA agonist 100%;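 active = activation above the mean activation of all test compounds in the run plus 3 SD, cut at about 38% in these data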
Target sequence (Q96RJ0 whole entry, looked up): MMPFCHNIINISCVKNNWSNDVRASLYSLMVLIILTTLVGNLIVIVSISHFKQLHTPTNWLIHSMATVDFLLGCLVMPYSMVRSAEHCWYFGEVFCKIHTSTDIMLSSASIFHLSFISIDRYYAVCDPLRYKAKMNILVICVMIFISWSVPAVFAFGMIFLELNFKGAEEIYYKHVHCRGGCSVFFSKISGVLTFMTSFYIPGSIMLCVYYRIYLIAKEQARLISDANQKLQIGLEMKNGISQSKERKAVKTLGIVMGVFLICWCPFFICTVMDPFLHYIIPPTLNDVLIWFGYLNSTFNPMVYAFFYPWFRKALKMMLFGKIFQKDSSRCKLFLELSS
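Signal – calcium-sensitive Fluo-8 signal, excitation 470-495, emission 515-575 nm · System – RD-HGA16 (CHO) cells co-expressing Gα16 and hTAAR1 · Incubation – 17-24 h seeding, 75 min 37 °C dye, 30 min RT · Compound dosing – 3 µM single concentration · Repeats – no replicates (n 1)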
CHO parental Ca: counter-screen: ATP calcium response change in parental CHO cells. parental CHO-K1, ATP-induced calcium, Fluo-8 fluorescence. inhibition, % at 5.6 µM. actives 0.63% (n = 330,000);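 active = inhibition above that plate's mean sample inhibition plus 3 SD, cut at about 26% in these data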
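Material: Parental CHO cells | Reagent: ATP | Compound dosing: Single nominal dose of 5.6 µM per compound | Detection: Intracellular calcium via Fluo-8 no-wash fluorescent dye | Read-out: % inhibition of ATP-induced calcium mobilization | Benchmarks: Low control ATP plus DMSO, high control DMSO only | Replicates: Singlicate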
GalR3 antagonist: antagonists of human GalR3; HEK293 GalR3-CNG cAMP membrane potential fluorescence; galR3 body fused to GalR1 C-terminus; O60755; inhibition, % at 3 µM; actives 0.44% (n = 360,000);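 active = inhibition above the screen-wide average plus 3 SD, cut at about 13% in these data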;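 note: forskolin and galanin both at EC90 stimulate the cells; cAMP rise reported by CNG channel membrane potential dye signal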
TAAR1 antagonist: human TAAR1 antagonism | inhibition, % at 3 µM | AID 624466 | CHO RD-HGA16 TAAR1, Fluo-8 calcium fluorescence, antagonist | actives 1.5% (n = 360,000) | Q96RJ0;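 active = inhibition above a per-plate cutoff, the mean inhibition of test compounds on that plate plus 3 SD, cut at about 49% in these data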
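System: CHO RD-HGA16 cells bearing hTAAR1. Reagent: EC80 β-phenethylamine stimulus. Schedule: seeding 17-24 h prior, 75-min 37 °C, 30-min RT dye loading. Signal: Fluo-8 intracellular calcium dye fluorescence, real-time kinetic reads. Read-out: % inhibition from peak post-agonist over basal fluorescence ratio. Benchmarks: vehicle wells and EC80 agonist wells. Replicates: n of 1.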
OX1R antag-1: OX1R (human) antagonism | O43613 | OX1R-expressing cells, FRET antagonist read-out | inhibition, % at 6.6 µM | actives 1.8% (n = 330,000) | AID 485270; in the data active = inhibition mostly above about 38%, no sharp cut-off; inactive = mostly below about 40%
OX1R antag-2: human HCRTR1 antagonism; CHO/OX1R cells, Fluo-8 calcium fluorescence, orexin A; inhibition, % at 5 µM; actives 0.43% (n = 330,000);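 active = inhibition above its plate's threshold, mean inhibition of all tested compounds on the plate plus 3 SD, cut at about 37% in these data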
TAAR1 ag confirm: human TAAR1 agonism, confirmed; actives 82% (n = 2,400); CHO RD-HGA16 TAAR1, Fluo-8 calcium fluorescence; scaled: DMSO 0%, maximal phenethylamine 100%; activation, % at 3 µM; shares compounds with TAAR1 ag; AID 651783;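 active = activation above a cutoff set at the run's mean compound activation plus 3 SD, cut at about 39% in these data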
Ga16 ag counter: nonselective agonism, TAAR1 counter-screen; shares compounds with TAAR1 ag; CHO-Ga16 parental, Fluo-8 calcium fluorescence; normalized to maximal ATP response, DMSO zero; activation, % at 3 µM; actives 50% (n = 2,400);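 active = activation above the run cutoff, the mean activation over all tested wells plus 3 SD, cut at about 12% in these data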
TAAR1 desens: human TAAR1 agonist that also desensitizes the receptor. shares compounds with TAAR1 ag. CHO RD-HGA16 hTAAR1, Fluo-8 calcium, beta-PEA response inhibition. actives 46% (n = 2,400). AID 651951. inhibition, % at 3 µM;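 active = inhibition above the run cutoff, the mean inhibition of all test compounds plus 3 SD, cut at about 49% in these data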;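 note: beta-PEA stimulus applied at its EC80; loss of beta-PEA calcium signal after compound pretreatment read as receptor desensitization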
Ga16 nonsel ant: nonselective Ga16 antagonist in TAAR1 agonist counter-screen; CHO-Ga16 ATP-induced calcium, Fluo-8 fluorescence; actives 39% (n = 2,400); shares compounds with TAAR1 ag; inhibition, % at 3 µM;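 active = inhibition above the plate's mean compound inhibition plus 3 SD, computed per plate, cut at about 22% in these data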
Large screens that a line does not name were inactive (follow-up assays come after a bar, where shown).

COCCN1C[C@@H](CO)O[C@@H](n2cnc3c(N4CCN(CCO)CC4)ncnc32)C1	none (no result: CHO parental Ca, OX1R antag-1, OX1R antag-2)
COc1ccccc1CC(=O)NCCc1ccccc1	TAAR1 ag 69 | TAAR1 ag confirm 85 | Ga16 ag counter inactive | TAAR1 desens 77 | Ga16 nonsel ant inactive
CSc1ccc(C(=O)NC2CCSc3ccccc32)cc1 (stereo not drawn)	TAAR1 ag 64.7, TAAR1 antagonist 89.3 | TAAR1 ag confirm 52.6 | Ga16 ag counter 47.6 | TAAR1 desens 66.1 | Ga16 nonsel ant 62.4
O=C(Cn1nnc(N2CCCCC2)n1)NN=Cc1ccccc1O	TAAR1 ag 49 (no result: CHO parental Ca, OX1R antag-1, OX1R antag-2) | TAAR1 ag confirm 64 | Ga16 ag counter inactive | TAAR1 desens inactive | Ga16 nonsel ant inactive
CCOc1ccc(S(=O)(=O)Nc2cccc(C(=O)NCC(c3ccccc3)N(C)C)c2)cc1 (stereo not drawn)	TAAR1 ag 58 | TAAR1 ag confirm inactive | Ga16 ag counter 23 | TAAR1 desens inactive | Ga16 nonsel ant 26
CC(C)(C)c1ccc(OCCNCc2ccccc2)cc1	TAAR1 ag 70.7 | TAAR1 ag confirm 71.5 | Ga16 ag counter 34.5 | TAAR1 desens inactive | Ga16 nonsel ant inactive
Cc1ccc(OCC(=O)NNC(=S)NC(=O)C2CC2)c(C)c1	TAAR1 ag 49 (no result: CHO parental Ca, OX1R antag-1, OX1R antag-2) | TAAR1 ag confirm 48 | Ga16 ag counter 50 | TAAR1 desens inactive | Ga16 nonsel ant 39
CCC(C)NCCOc1ccc(C(C)(C)c2ccccc2)cc1 (stereo not drawn)	TAAR1 ag 53.8 | TAAR1 ag confirm 69.3 | Ga16 ag counter 39.4 | TAAR1 desens inactive | Ga16 nonsel ant 26.4
COc1ccc(Cl)cc1C(=O)NNC(=S)NC(=O)c1cc(-c2ccccc2)nc2ccccc12	TAAR1 ag 104, TAAR1 antagonist 75 | TAAR1 ag confirm 114 | Ga16 ag counter 96 | TAAR1 desens 102 | Ga16 nonsel ant 87
Nc1sc2c(c1C(=O)NCCc1ccccc1)CCC2	TAAR1 ag 54 | TAAR1 ag confirm 81 | Ga16 ag counter inactive | TAAR1 desens 61 | Ga16 nonsel ant inactive
Cc1cc(C(=O)N[C@@H](c2ccccc2)[C@]2(C)C[C@H]2[C@@H](C)C(=O)Nc2ccc3ccccc3c2)no1	none
CCOc1ccc(NS(=O)(=O)c2ccc(C(=O)NCC(c3ccco3)N3CCCCC3)cc2)cc1 (stereo not drawn)	TAAR1 ag 84 (no result: CHO parental Ca, OX1R antag-1, OX1R antag-2) | TAAR1 ag confirm 91 | Ga16 ag counter 41 | TAAR1 desens 54 | Ga16 nonsel ant 38
CCOC(=O)COc1ccc(-c2nnc(-c3ccccc3)o2)cc1	none
COc1ccc(C=C2SC(=O)NC2=O)cc1OC	none (no result: CHO parental Ca, OX1R antag-1, OX1R antag-2)
CCCCCCC[C@@H](C/C=C/CCC(=O)O)OC	none
CCOc1ccc(NC(=S)NC2CC3CCC(C2)N3Cc2ccco2)cc1 (stereo not drawn)	none
COc1ccc(S(=O)(=O)NC(C)(C)C)cc1-c1nnc2c3ccccc3c(C)nn12	none
OCCc1c[nH]c2ccccc12	none
COc1ccccc1-c1cc(C(F)(F)F)nc(S(=O)(=O)CCCC(=O)NC(C)C)n1	none
Cc1nnc(NC(=O)CSc2nnc(CNC(=O)c3ccccc3F)n2C(C)C)s1	none (no result: CHO parental Ca, OX1R antag-1, OX1R antag-2)

Source: PubChem
